In ChEMBL document CHEMBL1833913, “Structure-activity relationship study of pyridazine derivatives as glutamate transporter EAAT2 activators” (Bioorg Med Chem Lett, 2011):
Activity calls are given as the source filed them. No cut-off for these calls is given here.

Legend:
[1] = tested on: Astrocyte; experiment: Increase of EAAT2 expression in mouse primary astrocytes at 10 uM after 24 hrs by Western blot analysis relative to control; assay type: functional
Method in brief: (§1)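 PA-EAAT2 cells (primary astrocyte line stably expressing EAAT2 mRNA) were incubated with compound at 10 μM for 4 h or 24 h. Cells were then harvested and EAAT2 protein measured by Western blot. Results are given as fold increase over DMSO control.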

[2] = tested on: Astrocyte; experiment: Increase of EAAT2 expression in mouse primary astrocytes at 10 uM after 4 hrs by Western blot analysis relative to control; assay type: functional; method in brief: as §1
[3] = tested on: Astrocyte; experiment: Increase of EAAT2 expression in mouse primary astrocytes after 24 hrs by Western blot analysis relative to beta-actin protein expression; assay type: functional, cell-based
Method in brief: (§2)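 PA-EAAT2 cells (primary astrocyte line stably expressing EAAT2 mRNA) were exposed for 24 h to a 6-point series (0.1, 0.3, 1.0, 5.0, 10.0, 30.0 μM). EAAT2 protein was measured by Western blot and normalised separately to β-actin or GAPDH. Fold increase and EC50 were derived from the dose-response. Values are means of four separate experiments.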

[4] = tested on: Astrocyte; experiment: Increase of EAAT2 expression in mouse primary astrocytes at 1 uM after 24 hrs by Western blot analysis relative to beta-actin protein expression; assay type: functional; method in brief: as §2
[5] = tested on: Astrocyte; experiment: Increase of EAAT2 expression in mouse primary astrocytes at 1 uM after 24 hrs by Western blot analysis relative to GAPDH protein expression; assay type: functional; method in brief: as §2
[6] = tested on: Astrocyte; experiment: Increase of EAAT2 expression in mouse primary astrocytes at 10 uM after 24 hrs by Western blot analysis relative to beta-actin protein expression; assay type: functional; method in brief: as §2
[7] = tested on: Astrocyte; experiment: Increase of EAAT2 expression in mouse primary astrocytes at 10 uM after 24 hrs by Western blot analysis relative to GAPDH protein expression; assay type: functional; method in brief: as §2
[8] = tested on: Astrocyte; experiment: Increase of EAAT2 expression in mouse primary astrocytes after 24 hrs by Western blot analysis relative to GAPDH protein expression; assay type: functional, cell-based; method in brief: as §2

SMILES	fold change (FC) [1]	fold change (FC) [2]	further results
Clc1cccc(CSc2ccc(-c3ccccn3)nn2)c1Cl	2.4	inactive	
Cc1ccccc1CNC(=O)c1ccc(-c2ccccn2)nn1	1.4	inactive	
Cc1ccccc1CCSc1ccc(-c2ccccn2)nn1	2.8	1.2	
Cc1ccccc1CNc1ccc(-c2ccccn2)nn1	2.6	1.7	
Cc1ccccc1CSc1ccc(-c2cccnc2)nn1	inactive	1.5	
Sc1ccc(-c2ccccn2)nn1	2	inactive	
c1ccc(CSc2ccc(-c3ccccn3)cc2)cc1	1.1	1.2	
Cc1cccc(C)c1COc1ccc(-c2ccccn2)nn1	3.2	2.1	
Clc1ccccc1CCSc1ccc(-c2ccccn2)nn1	4.8	1.7	EC50 [3]: 4700 nM; fold change (FC) [4]: 1; fold change (FC) [5]: 1; fold change (FC) [6]: 4.8; fold change (FC) [7]: 4.5; EC50 [8]: 5100 nM
Oc1ccc(-c2ccccn2)nn1	1.6	1.5	
Cc1ccc(CSc2ccc(-c3ccccn3)nn2)cc1	2.6	2.1	
O=S(=O)(Cc1ccccc1Cl)c1ccc(-c2ccccn2)nn1	inactive	1.6	
Cc1cc(C)c(CSc2ccc(-c3ccccn3)nn2)c(C)c1	4.7	1.7	EC50 [3]: 2400 nM; fold change (FC) [4]: 1.5; fold change (FC) [5]: 1.6; fold change (FC) [6]: 4.7; fold change (FC) [7]: 4.8; EC50 [8]: 2100 nM
c1ccc(CSc2ccc(-c3ccccn3)nn2)cc1	3	1.3	
Fc1cccc(Cl)c1CSc1ccc(-c2cccnc2)nn1	2.3	inactive	
Cc1ccccc1CSc1ccc(-c2ccccn2)nn1	3.5	1.7	EC50 [3]: 2600 nM; fold change (FC) [4]: 1; fold change (FC) [5]: 1; fold change (FC) [6]: 3.5; fold change (FC) [7]: 3.1; EC50 [8]: 1800 nM
Fc1cccc(Cl)c1CCOc1ccc(-c2ccccn2)nn1	3.1	2.2	
CCSc1ccc(-c2ccccn2)nn1	1.9	1.6	
Fc1cccc(F)c1CSc1ccc(-c2ccccn2)nn1	2.2	2.1	
Clc1ccc(Cl)c(CSc2ccc(-c3ccccn3)nn2)c1	2.5	1.4	
Fc1cccc(Cl)c1CSc1ccc(-c2ccncc2)nn1	1.9	inactive	
O=S(=O)(Cc1c(F)cccc1Cl)c1ccc(-c2ccccn2)nn1	2.8	1.4	
Cc1cccc(CSc2ccc(-c3ccccn3)nn2)c1	2.8	2	

SMILES	fold change (FC) [1]	fold change (FC) [2]	further results
Fc1cc(F)c(CSc2ccc(-c3ccccn3)nn2)c(F)c1	2.4	1.6	
CC(Oc1ccc(-c2ccccn2)nn1)c1c(F)cccc1Cl (stereo not drawn)	3	1.6	
Cc1ccccc1CS(=O)(=O)c1ccc(-c2ccccn2)nn1	1.1	2.3	
Cc1ccccc1COc1ccc(-c2ccccn2)nc1	inactive	1.5	
Cc1ccccc1CSc1ccc(-c2ccccc2)nn1	2	1.1	
Cc1ccccc1COc1ccc(-c2ccccn2)nn1	2.5	2	
Clc1ccccc1CSc1ccc(-c2ccncc2)nn1	1.7	1.5	
Fc1ccc(CSc2ccc(-c3ccccn3)nn2)cc1	2.6	2.5	
Fc1ccc(Sc2ccc(-c3ccccn3)nn2)c(Cl)c1	2.5	1.3	
Fc1cccc(Cl)c1CSc1ccc(-c2ccccn2)nn1	2	inactive	
Cc1ccc(-c2ccc(SCc3c(F)cccc3Cl)nn2)cc1	2.3	1.2	
Cc1ccc(CSc2ccc(-c3ccncc3)nn2)cc1	2.4	1.3	
Cc1ccc(Sc2ccc(-c3ccccn3)nn2)c(C)c1	2.2	1.2	
Clc1ccc(CSc2ccc(-c3ccccn3)nn2)c(Cl)c1	inactive	1.8	
Cc1ccc(COc2ccc(-c3ccccn3)nn2)c(C)c1	2	inactive	
Fc1ccc(CSc2ccc(-c3ccccn3)nn2)c(Cl)c1	1.7	1.6	
Clc1ccccc1CSc1ccc(-c2cccnc2)nn1	1.2	1.2	
Cc1ccccc1CSc1ccc(-c2ccccn2)cn1	inactive	1.3	
CCCNC(=O)c1ccc(-c2ccccn2)nn1	1.2	inactive	
Fc1ccccc1CSc1ccc(-c2ccccn2)nn1	3.1	2.2	
Fc1ccc(COc2ccc(-c3ccccn3)nn2)c(F)c1	2.3	inactive	
Fc1cccc(Cl)c1COc1ccc(-c2ccccn2)nn1	2.9	1.1	
